Experimental data taken from ChEMBL document CHEMBL6134899 (J Med Chem, 2025).
Activity calls are given as the source filed them. The calls are words filed in the database; no cut-off is given here.

Columns and labels:
[1] = target: Sodium-dependent serotonin transporter (Homo sapiens) (UniProt P31645); assay: Displacement of [3H]imipramine from recombinant human SERT receptor expressed in CHO cells at 10 uM incubated for 60 mins by scintillation counting method; assay type: cell-based
In short: (§1)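 Radioligand displacement run by a commercial provider, with test compound at 10 μM. Reported as mean ± SD of two independent measurements, each in duplicate.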

[2] = target: Sodium-dependent dopamine transporter (Homo sapiens) (UniProt Q01959); assay: Displacement of [3H]BTCP from recombinant human DAT receptor expressed in CHO cells at 10 uM incubated for 120 mins by scintillation counting method; assay type: cell-based; in short: as §1
[3] = target: Sodium-dependent dopamine transporter (Homo sapiens) (UniProt Q01959); assay: Inhibition of DAT receptor (unknown origin) at 100 nM
[4] = target: Sodium-dependent noradrenaline transporter (Homo sapiens) (UniProt P23975); conditions: dose 10-100 nM
[5] = target: Sodium-dependent serotonin transporter (Homo sapiens) (UniProt P31645); assay: Inhibition of SERT receptor (unknown origin) at 100 nM
[6] = Drug accumulation in C57BL/6JRJ mouse brain at 5 mg/kg, iv followed by 1 week after washout period treated at 5 mg/kg, po followed by 1 week after washout period treated at 5 mg/kg, po measured after 30 mins; assay type: ADME, organism-based; conditions: in vivo, 168 h, time 1 weeks
In short: (§2)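 The same four C57BL/6JRJ mice (2 male, 2 female) first had i.v. and then oral PK runs, each followed by 1 week washout. They were then gavaged with 5 mg/kg in saline at 5 mL/kg. At 30 min they were decapitated under isoflurane, and blood and tissues were harvested. Tissue levels were quantified by LC-ESI-MS/MS and given as mean ± SD of four mice.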

[7] = Acute toxicity in C57BL6/J mouse assessed as piloerection at 1.0 to 10 mg/kg, ip; assay type: organism-based; conditions: in vivo, dose 1-10 mg/kg
In short: (§3)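 Male mice, 12 weeks old, were handled for 10 days and rotarod-trained before dosing. Each received 1.0 or 10 mg/kg i.p. (n = 7) or vehicle, 0.5% DMSO (n = 6), at 1% body-weight volume. Animals were held 40 min in a separate cage, then observed during rotarod, light/dark box and rectal temperature tests for signs of toxicity. Sacrifice was 1 h post-dose.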

[8] = Acute toxicity in C57BL6/J mouse assessed as gastrointestinal distress at 1.0 to 10 mg/kg, ip; assay type: organism-based; conditions: in vivo, dose 1-10 mg/kg; in short: as §3
[9] = AUC in C57BL/6JRJ mouse at 5 mg/kg, iv measured up to 24 hrs; assay type: ADME, organism-based; conditions: in vivo
In short: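 C57BL/6JRJ mice, 8–9 weeks old (2 male, 2 female), received 5 mg/kg (dose based on free salt MW) in 0.9% saline at 5 mL/kg by tail-vein injection after tail warming. Tail-vein blood microsamples (<20 μL) were taken at 5, 15, 30 min and 1, 1.5, 2, 4, 8 and 24 h, quantified by MRM LC-ESI-MS/MS, and reported as mean ± SD of four mice.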

[10] = Acute toxicity in C57BL6/J mouse assessed as hunched posture at 1.0 to 10 mg/kg, ip; assay type: organism-based; conditions: in vivo, dose 1-10 mg/kg; in short: as §3
[11] = Drug accumulation in C57BL/6JRJ mouse adrenal gland at 5 mg/kg, iv followed by 1 week after washout period treated at 5 mg/kg, po followed by 1 week after washout period treated at 5 mg/kg, po measured after 30 mins; assay type: ADME, organism-based; conditions: in vivo, 168 h, time 1 weeks; in short: as §2
[12] = Acute toxicity in C57BL6/J mouse assessed as convulsions at 1.0 to 10 mg/kg, ip; assay type: organism-based; conditions: in vivo, dose 1-10 mg/kg; in short: as §3

Sequence of Sodium-dependent dopamine transporter (Homo sapiens) (Q01959 whole entry): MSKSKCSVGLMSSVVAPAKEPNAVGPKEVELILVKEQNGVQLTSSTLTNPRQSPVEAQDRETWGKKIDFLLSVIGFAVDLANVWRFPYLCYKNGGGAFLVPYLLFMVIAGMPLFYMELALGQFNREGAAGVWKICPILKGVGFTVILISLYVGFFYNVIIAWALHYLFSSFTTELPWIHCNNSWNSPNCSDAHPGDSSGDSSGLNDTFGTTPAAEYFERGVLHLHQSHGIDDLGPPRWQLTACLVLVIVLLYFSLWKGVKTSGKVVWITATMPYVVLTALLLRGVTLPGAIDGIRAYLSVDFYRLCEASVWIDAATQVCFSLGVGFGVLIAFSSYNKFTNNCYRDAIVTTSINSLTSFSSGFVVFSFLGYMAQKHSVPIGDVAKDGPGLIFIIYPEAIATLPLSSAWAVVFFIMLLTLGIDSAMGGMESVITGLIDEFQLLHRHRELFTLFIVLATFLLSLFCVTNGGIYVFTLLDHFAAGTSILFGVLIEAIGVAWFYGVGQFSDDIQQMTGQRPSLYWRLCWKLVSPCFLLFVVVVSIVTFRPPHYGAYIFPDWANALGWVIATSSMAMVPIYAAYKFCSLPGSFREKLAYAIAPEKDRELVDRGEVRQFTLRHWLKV
Sequence of Sodium-dependent noradrenaline transporter (Homo sapiens) (P23975 whole entry): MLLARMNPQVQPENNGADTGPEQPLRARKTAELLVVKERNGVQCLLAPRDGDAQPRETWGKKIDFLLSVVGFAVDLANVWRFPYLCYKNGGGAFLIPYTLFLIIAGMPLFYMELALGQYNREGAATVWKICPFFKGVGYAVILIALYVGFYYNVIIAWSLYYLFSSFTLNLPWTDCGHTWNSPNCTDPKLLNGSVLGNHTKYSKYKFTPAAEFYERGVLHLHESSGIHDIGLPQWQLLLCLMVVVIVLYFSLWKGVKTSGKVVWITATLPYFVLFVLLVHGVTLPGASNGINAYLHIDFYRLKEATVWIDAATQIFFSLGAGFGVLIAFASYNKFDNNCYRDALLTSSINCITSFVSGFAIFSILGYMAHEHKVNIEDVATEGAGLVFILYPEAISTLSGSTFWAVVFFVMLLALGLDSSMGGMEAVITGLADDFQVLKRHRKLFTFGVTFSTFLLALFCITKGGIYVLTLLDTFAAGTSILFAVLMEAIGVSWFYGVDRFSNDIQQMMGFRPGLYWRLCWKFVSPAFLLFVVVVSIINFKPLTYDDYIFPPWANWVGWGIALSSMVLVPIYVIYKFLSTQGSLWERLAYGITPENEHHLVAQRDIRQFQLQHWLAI
Sequence of Sodium-dependent serotonin transporter (Homo sapiens) (P31645 whole entry, looked up): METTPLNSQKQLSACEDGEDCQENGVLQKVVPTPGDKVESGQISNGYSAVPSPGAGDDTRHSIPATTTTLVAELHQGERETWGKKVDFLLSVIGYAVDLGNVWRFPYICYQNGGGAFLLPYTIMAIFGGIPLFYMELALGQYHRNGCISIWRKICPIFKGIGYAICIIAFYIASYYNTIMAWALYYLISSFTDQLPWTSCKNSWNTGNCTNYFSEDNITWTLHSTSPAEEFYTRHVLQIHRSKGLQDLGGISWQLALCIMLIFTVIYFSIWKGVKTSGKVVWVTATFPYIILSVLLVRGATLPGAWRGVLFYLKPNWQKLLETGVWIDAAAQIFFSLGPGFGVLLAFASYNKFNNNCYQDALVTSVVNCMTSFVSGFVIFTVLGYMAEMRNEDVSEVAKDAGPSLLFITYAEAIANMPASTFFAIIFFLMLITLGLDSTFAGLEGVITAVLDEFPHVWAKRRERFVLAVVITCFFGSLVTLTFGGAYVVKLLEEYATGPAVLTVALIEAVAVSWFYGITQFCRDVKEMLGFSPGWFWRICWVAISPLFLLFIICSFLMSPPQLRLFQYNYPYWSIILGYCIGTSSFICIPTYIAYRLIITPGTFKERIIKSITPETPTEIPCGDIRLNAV

Row | Structure (SMILES) | inhibition [3] | inhibition [4] | inhibition [5] | other results
1 | c1ccc(CN2CCCC[C@@H]3NCCCC[C@H]32)cc1 |  |  |  | Activity [1]: Active; Activity [2]: Active
2 | Clc1cc(Cl)cc(CN2CCCC[C@H]3NCC[C@H]32)c1 | Active | Active | Active | 
3 | Clc1cccc(CN2CCCC[C@H]3NCC[C@H]32)c1Cl | Active | Active | Active | 
4 | Clc1cccc(CN2CCCC[C@H]3NCC[C@H]32)c1 | Active | Active | Active | 
5 | Brc1cccc(CN2CCCC[C@H]3NCC[C@H]32)c1 | Active | Active | Active | 
6 | c1ccc(CN2CCCC[C@@H]3NCCC[C@H]32)cc1 |  |  |  | Activity [1]: Active; Activity [2]: Active
7 | Fc1cccc(CN2CCCC[C@H]3NCC[C@H]32)c1 | Active | Active | Active | 
8 | Clc1ccc(CN2CCCC[C@H]3NCC[C@H]32)cc1 | Active | Active | Active | 
9 | Clc1ccccc1CN1CCCC[C@H]2NCC[C@H]21 | Active | Active | Active | 
10 | c1ccc(CN2CCCC[C@H]3NCCC[C@H]32)cc1 |  |  |  | Activity [1]: Active; Activity [2]: Active
11 | c1ccc(CN2CCCC[C@H]3NCC[C@H]32)cc1 |  |  |  | Drug uptake [6]: Active; Activity [7]: Non-toxic; Activity [8]: Non-toxic; AUC [9]: 47948 ng·min/mL; Activity [10]: Non-toxic; Drug uptake [11]: Active; Activity [12]: Non-toxic
